This note sets out measurements from ChEMBL document CHEMBL4513216, “Probing the Open Global Health Chemical Diversity Library for Multistage-Active Starting Points for Next-Generation Antimalarials” (ACS Infect Dis, 2020).

The data set can be described thus: Toxicity liver stage against HepG2, at 10uM. The data set is classed as cell-based. Set-up: test concentration 10 uM, cell line HepG2-A16-CD81EGFP. Conditions: human, HepG2-A16-CD81EGFP cells; read-out: INHIBITION
The method, boiled down: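 Uninfected HepG2-A16-CD81EGFP cells, 3 × 10^3 per well, 1536-well, plated on prespotted compound at 10 μM final, parasite-free screening media added to match infected plates; puromycin 10 μM positive, DMSO 0.5% negative; run in parallel with 48 h PbLuc assay at 37 °C, 5% CO2; viability by CellTiter-Glo luminescence, normalized to controls.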
Take `Cc1c(C)n2c(SCC(=O)N3CCCCC3)nnc2[nH]c1=O`: the cytotoxicity at 10 µM stood at 3.33%. In the case of `COc1ccc2nnc(CCC(=O)Nc3nc4c(s3)CCC4)n2n1` it was -4.8%; in that of `Cc1noc([C@@H]2C[C@H](NC(=O)Nc3cccc(F)c3)CN2C)n1`, -2.17%; in that of `COCCn1ccc2c(C(=O)NCC3CCCO3)cccc21` (stereo unspecified), 1.53%. The same measure for `CCCS(=O)(=O)c1ccc(N2CCC(Cc3ccccc3)CC2)nn1`: -7.91%. In the case of `COc1ccc(S(=O)(=O)NCCCc2ccc(N(C)C)cc2)cc1F` it was -2.59%; in that of `COc1ccccc1C(=O)N1CC2(COC(C)(C)OC2)C1`, -6.4%. For the molecule `Cn1nnc2c1CCN(C(=O)CC1CC1)C2COCCN1CCCC1` (stereo unspecified), the cytotoxicity at 10 µM is 17.4%.

`Cn1cnc2c1C(COCC1CC1)CN(C(=O)c1cccs1)C2` (stereo unspecified): the cytotoxicity at 10 µM worked out at 7.63%.

With `CCc1nnc2sc(-c3cc(C(C)C)n[nH]3)nn12`, the cytotoxicity at 10 µM is -7.37%. Consider `O=c1c2cnc(N3CCCC3)nc2ccn1-c1cccc(C(F)(F)F)c1`, for which the cytotoxicity at 10 µM was 16.9%. In the case of `O=C(CCc1nc2cccnc2[nH]1)NCc1cccnc1` it was 7.72%; in that of `CS(=O)(=O)N1CCCCCC1c1cc(-c2ccc(F)cc2)no1` (stereo unspecified), 2.97%. The same measure for `CN1C[C@@H](C(=O)NC2CCCC2)[C@@]2(COc3ccc(F)cc3C2=O)C1`: 2.1%; for `CCC(=O)N1CCCCC1c1nc(O)c2c(n1)CN(S(=O)(=O)CC)CC2` (stereo unspecified): 1.7%. In the case of `Cc1cnc(-c2nc(C3CCN(Cc4ccccc4O)CC3)no2)cn1` it was 3.66%; in that of `Cc1noc(CNc2cc3c(cc2Cl)OCCCO3)n1`, -1.49%; in that of `Cc1cc(C)cc(NCCC(=O)NCc2cccnc2N(C)C)c1`, -0.211%. For `Cc1nnc(CN2CCCC2c2ccc3c(c2)OCCO3)n1C` (stereo unspecified), the cytotoxicity at 10 µM is -0.379%. The same measure for `CC(C)N1CCC(NC(=O)c2cn(-c3ccc(F)cc3)nn2)C1` (stereo unspecified): -5.05%; for `CC(C)(C)NC(=O)COc1ccc(Oc2ccccn2)cc1`: 7.32%; for `CN(C)CCOc1ccc(CNC(=O)c2cccc3[nH]ncc23)cc1`: 7.99%. The same measure for `CC(C)c1n[nH]c(C2CN(Cc3ncc[nH]3)CCO2)n1` (stereo unspecified): 1.95%; for `CC(=O)Cn1cc(C#N)c(=O)c2cc(Br)ccc21`: -7.06%; for `Cc1noc(C)c1CN(C)C(=O)NCCOc1ccc(F)cc1F`: -0.0414%. The same measure for `COC(C)c1nc(CN2CCNCC2)cs1` (stereo unspecified): 4.68%. Take `COCCNC(=O)CN(C)CCn1nc2ccccn2c1=O`: the cytotoxicity at 10 µM is -156%. Consider `CC(C)S(=O)(=O)NCC1CCCN(C(=O)c2ccc(F)cc2)C1` (stereo unspecified), for which the cytotoxicity at 10 µM stood at 4.68%. The same measure for `CC1CCCN(C(=O)Nc2ccc(F)c(C(N)=O)c2)C1` (stereo unspecified): -7.48%; for `Cc1cc(N2CCCC2c2nnc3n2CCCCC3)nc(C)n1` (stereo unspecified): 9.59%; for `COC(=O)NCCC(=O)NCC1(c2cccc(Cl)c2)CC1`: -4.31%. In the case of `COc1ccc(C)cc1CN(Cc1ncc(C)o1)C1CCN(C)C1` (stereo unspecified) it was -0.76%. The same measure for `CS(=O)(=O)NC1CCN(CCc2ccccc2)CC1`: -1.76%; for `CCc1nsc(NC2CC(=O)N(C(C)(C)C)C2)n1` (stereo unspecified): 5.6%; for `CS(=O)(=O)Cc1ccc(NC(=O)c2cccnc2)cc1F`: -1.53%. For the molecule `CC(C)N(CC(N)=O)C(=O)CCC(=O)c1ccc(F)cc1F`, the cytotoxicity at 10 µM came to 0.529%.

Consider `COCc1nc(C(=O)N2CCN(Cc3ccsc3)CC2)cs1`, for which the cytotoxicity at 10 µM was -0.684%. In the case of `O=C(NCCCc1nc(=O)[nH][nH]1)Nc1ccc(Cl)cc1`, the cytotoxicity at 10 µM was -54.9%. Regarding `COCCC(=O)Nc1nccn1Cc1ccc(Br)cc1`, the cytotoxicity at 10 µM was -47.2%. With `Cc1ccc(C(=O)N(C)CCNS(C)(=O)=O)cc1Br`, the cytotoxicity at 10 µM was -45.8%. The same measure for `Cc1nc(C2CCCN(C(=O)CCCOc3cccc(F)c3)C2)no1` (stereo unspecified): 9.91%. In the case of `C[C@H]1CN(C(=O)c2cccnc2)C[C@@]12CCN(CCN1CCCC1)C2=O` it was -4.71%; in that of `O=C(O)CCc1cn(C2CCN(c3ncccc3Cl)CC2)nn1`, -49.3%; in that of `Cc1[nH]c(-c2ccccc2)nc1C(=O)N1CC[C@H](CO)[C@@H](O)C1`, 76.5%. Consider `Cc1ccc(CN2CCCC(c3nnc(CN4CCCCC4)n3C)C2)s1` (stereo unspecified), for which the cytotoxicity at 10 µM was -2.46%. On to `Cc1oc(-c2ccoc2)nc1CN1CCCCC1CCn1cccn1` (stereo unspecified), for which the cytotoxicity at 10 µM was -3.65%. Regarding `CCC[C@H]1CN(S(C)(=O)=O)C[C@@H]1NC(=O)c1ccc(COC)cc1`, the cytotoxicity at 10 µM stood at 1.1%. In the case of `CCNC(=O)[C@@H]1C[C@@H](N)CN1Cc1ccc(-c2ccccc2C#N)o1` it was -50.1%. The same measure for `CN(C)C(C(=O)N1CCC(C#N)CC1)c1ccccc1F` (stereo unspecified): -3.59%; for `CN1CCC(N(C)CCC(=O)N2CCC(OCc3ccccc3)CC2)C1` (stereo unspecified): -6.35%. In the case of `CC(C)c1nnc(CN2CCCC3(CC2)CN(C)C(=O)O3)o1` (stereo unspecified) it was -1.52%. On to `Cc1cc(-c2cc(C3CCOC3)c(C#N)c(N)n2)ccc1Cl` (stereo unspecified), for which the cytotoxicity at 10 µM was -0.611%. With `CC(C)(C)c1cc(CN2CCOC(CCc3ccccc3)C2)n[nH]1` (stereo unspecified), the cytotoxicity at 10 µM is -5.34%.

For the molecule `O=S1(=O)COCCN1CCCOc1ccc(F)cc1`, the cytotoxicity at 10 µM worked out at 3.57%. In the case of `CN(C)Cc1nnc(C2CCCN(c3ncccc3F)C2)n1C` (stereo unspecified) it was 7.36%. The same measure for `CC(C)=CCN1CCN(Cc2nccn2C)[C@H]2CS(=O)(=O)C[C@H]21`: -2.76%. With `COCCOC1CCN(C(C(=O)O)c2ccc(F)c(Cl)c2)CC1` (stereo unspecified), the cytotoxicity at 10 µM turned out to be 9.84%.

As for `COc1ccc(-c2n[nH]cc2CN(C)Cc2nnc(C)o2)c(F)c1`, the cytotoxicity at 10 µM was -3.01%. Take `COc1ccc([C@@H]2CN(Cc3cccnc3N)C[C@H]2NC(C)=O)cc1`: the cytotoxicity at 10 µM came to 0.0652%. The same measure for `Fc1ccc(-c2nc(CNC3CCc4ncnn4C3)co2)cc1` (stereo unspecified): -4.2%; for `CC(C)c1nc(CN2CCCCC2Cn2cncn2)cs1` (stereo unspecified): -5.06%; for `Cc1ccc(C(=O)Nc2nc(C)no2)cc1`: -1.81%.

For `CC(C)c1nn(C)c(N(C)C)c1CNCc1ccc(CO)c(F)c1`, the cytotoxicity at 10 µM is -5.4%. The same measure for `CNC(=O)NC(=O)CCN1CCN(c2ccc(C(=O)OC)cc2)CC1C` (stereo unspecified): -17.8%. The same measure for `Cn1cc(Cl)cc1C(=O)N1CCN(CCc2cccs2)CC1`: -11.8%. The same measure for `COc1cc(CNCC2CNc3ccnn3C2)ccn1` (stereo unspecified): -0.65%; for `CN(CC(=O)N1CCCC1c1noc(C2CC2)n1)Cc1ccccc1` (stereo unspecified): -5.09%. Consider `CN(C)S(=O)(=O)N1C[C@@H]2CN(Cc3ccoc3)CCO[C@@H]2C1`, for which the cytotoxicity at 10 µM was determined as 12.2%. `Cc1ccc(CN2CC[C@H]3OCC[C@@H](C(=O)NC4CC4)[C@@H]3C2)o1`: the cytotoxicity at 10 µM stood at 5.81%. In the case of `CNC(=O)[C@@]12CCO[C@@H]1CCN(S(=O)(=O)c1cccnc1)C2` it was -3.3%; in that of `Cc1cccc(CN2C[C@@H]3CN(C(=O)c4ccsc4)C[C@@H]3C2=O)n1`, 5.86%.
